Key:
[1] = Cytotoxicity assay using cell-counting kit-8; type: cell-based
Outline: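 HeLa cells (5 × 10³) exposed to dye-labelled (Alexa Fluor 647) tripeptides carrying perfluoroalkyl or alkyl chains for 1 h. Viability read with the CCK-8 reagent, and IC50 reported from this read-out.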

HeLa cells = assay: Cellular uptake by flow cytometry; type: cell-based; conditions: 150 nM peptide, 1 h, 37 °C, 5% CO2, serum-free medium, AF647 fluorescence, AF647-NEt2 control as reference

C[C@H](NC(=O)CCCCCC1(C)C(=CC=CC=CC2=[N+](CCCS(=O)(=O)[O-])c3ccc(S(=O)(=O)O)cc3C2(C)C)N(CCCS(=O)(=O)O)c2ccc(S(=O)(=O)O)cc21)C(=O)N[C@@H](CC(=O)Nc1ccc(C(F)(F)C(F)(F)C(F)(F)C(F)(F)C(F)(F)C(F)(F)C(F)(F)C(F)(F)F)cc1)C(=O)N[C@@H](Cc1ccccc1)C(N)=O (some centres unmarked) [AF647-RF-tripeptide (RF = C8F17)]
IC50 [1]: 41 ± 9 µM
Cellular uptake efficiency (fluorescence intensity of cells, RFI) (HeLa cells): comparable cellular uptake efficiencies
